Measurements as given in ChEMBL document CHEMBL1149191, “Novel pyridazino[4,3-b]indoles with dual inhibitory activity against Mycobacterium tuberculosis and monoamine oxidase” (J Med Chem, 2004).
Converted amounts (≈) assume the structure as drawn.

How the values were obtained:
[1] = biological target: T1, Amine oxidase [flavin-containing] B (Rattus norvegicus, UniProt P19643); test: Inhibition of Monoamine oxidase B from rat liver mitochondria
T1 sequence (P19643 whole entry): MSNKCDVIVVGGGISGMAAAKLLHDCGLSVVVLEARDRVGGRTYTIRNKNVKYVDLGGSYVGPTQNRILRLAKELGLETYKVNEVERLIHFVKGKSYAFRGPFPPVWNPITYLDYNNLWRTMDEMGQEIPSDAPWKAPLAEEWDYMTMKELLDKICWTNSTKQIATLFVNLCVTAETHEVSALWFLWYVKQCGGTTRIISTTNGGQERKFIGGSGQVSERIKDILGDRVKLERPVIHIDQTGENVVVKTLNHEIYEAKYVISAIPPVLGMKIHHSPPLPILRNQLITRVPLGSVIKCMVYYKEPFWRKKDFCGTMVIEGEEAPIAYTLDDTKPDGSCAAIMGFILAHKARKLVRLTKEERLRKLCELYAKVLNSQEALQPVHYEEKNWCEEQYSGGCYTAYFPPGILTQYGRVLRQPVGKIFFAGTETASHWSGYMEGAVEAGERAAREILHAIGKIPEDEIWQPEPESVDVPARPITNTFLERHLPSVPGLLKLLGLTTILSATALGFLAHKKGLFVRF
Summary of the method: (§1)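 Rat liver mitochondria from differential centrifugation, in 50 mM phosphate buffer pH 7.4. Preincubated with inhibitor (10⁻⁸–10⁻³ or 10⁻⁴ M) for 60 min at 37 °C. MAO-B activity measured radiometrically as ¹⁴C-aldehyde formed from 10 μM [¹⁴C]-phenylethylamine; IC50 reported.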

[2] = tested on: Mycobacterium tuberculosis; test: Minimal inhibitory activity of compound against Mycobacterium tuberculosis H37Rv; assay type: functional
Summary of the method: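 Same H37Rv [³H]-uracil incorporation assay: compound at final 20, 2.0 and 0.2 μg/mL, 24 h, then 1 μCi 5,6-[³H]-uracil for 18 h at 37 °C, harvested on filters, scintillation counted, triplicate. MIC50 is the concentration giving 50% reduction in cpm versus drug-free plate at the same bacterial dilution.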

[3] = tested on: Mycobacterium tuberculosis; test: In vitro inhibition of Mycobacterium tuberculosis H37Rv, determined at 0.2 ug/mL; assay type: functional
Summary of the method: (§2)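 M. tuberculosis H37Rv (Pasteur) grown twice for 1 week each in Dubos broth at 37 °C, washed, then filtered to remove clumps. 25 × 10⁴ CFU per well in RPMI 1640 with 5 mM HEPES, 2 mM L-glutamine and 2% FBS. Compound added from DMSO stock; 5,6-[³H]-uracil added at 24 h, then 18 h at 37 °C.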

[4] = tested on: Mycobacterium tuberculosis; test: In vitro inhibition of Mycobacterium tuberculosis H37Rv, determined at 2 ug/mL; assay type: functional; summary of the method: as §2
[5] = tested on: Mycobacterium tuberculosis; test: In vitro inhibition of Mycobacterium tuberculosis H37Rv, determined at 20 ug/mL; assay type: functional; summary of the method: as §2
[6] = biological target: T2, Amine oxidase [flavin-containing] A (Rattus norvegicus, UniProt P21396); test: Inhibition of Monoamine oxidase A from rat liver mitochondria
T2 sequence (P21396 whole entry): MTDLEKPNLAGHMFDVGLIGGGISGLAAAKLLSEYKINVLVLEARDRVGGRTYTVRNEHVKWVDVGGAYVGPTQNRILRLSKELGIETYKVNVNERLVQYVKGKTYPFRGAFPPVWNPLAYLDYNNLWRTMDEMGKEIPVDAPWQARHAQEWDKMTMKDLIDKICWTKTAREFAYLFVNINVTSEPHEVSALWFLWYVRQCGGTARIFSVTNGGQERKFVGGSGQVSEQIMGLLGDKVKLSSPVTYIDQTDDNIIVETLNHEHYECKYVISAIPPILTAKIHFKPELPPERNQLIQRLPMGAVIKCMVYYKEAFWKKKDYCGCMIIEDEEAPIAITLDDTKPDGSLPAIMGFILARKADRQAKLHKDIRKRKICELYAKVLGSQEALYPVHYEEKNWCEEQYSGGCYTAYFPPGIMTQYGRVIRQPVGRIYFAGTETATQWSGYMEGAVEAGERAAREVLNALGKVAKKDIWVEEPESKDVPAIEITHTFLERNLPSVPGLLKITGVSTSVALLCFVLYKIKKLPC
Summary of the method: (§3)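 Rat liver mitochondria from differential centrifugation, in 50 mM phosphate buffer pH 7.4. Preincubated with inhibitor (10⁻⁸–10⁻³ or 10⁻⁴ M) for 60 min at 37 °C. MAO-A activity measured radiometrically as ¹⁴C-aldehyde formed from 0.1 mM [¹⁴C]-5-hydroxytryptamine creatinine sulfate; IC50 reported.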

[7] = biological target: T2, Amine oxidase [flavin-containing] A; test: Inhibitory activity of compound against Monoamine oxidase A isolated from rat liver mitochondria using [14C]5-HT creatinine sulfate; NI denotes no inhibition at 1000 uM; summary of the method: as §3
[8] = biological target: T1, Amine oxidase [flavin-containing] B; test: Inhibitory activity against Monoamine oxidase B isolated from rat liver mitochondria using [14C]phenylethylamine; NI denotes no inhibition at 1000 uM; summary of the method: as §1

SMILES | IC50 [1] | MIC50 [2] | inhibition at 0.2 µg/mL [3] | inhibition at 2 µg/mL [4] | inhibition at 20 µg/mL [5] | IC50 [6] | IC50 [7] | IC50 [8]
CC(C)c1ccc(-c2c3nc4ccccc4c-3n[nH]c2N)cc1 | > 1000 µM | 12.6 µg/mL (≈ 41.8 µM) | 8.7% | 32.9% | 61.9% | > 1000 µM | – | –
CC(C)c1ccc(-c2c(N)nnc3c4ccccc4n(C)c23)cc1 | 316 µM | 1.42 µg/mL (≈ 4.49 µM) | 21.3% | 63.6% | 88% | 14.1 µM | – | –
CC(=O)N(C(C)=O)c1nnc2c3ccccc3n(C)c2c1-c1ccccc1 | – | – | – | – | 0% | – | – | –
Cn1c2ccccc2c2nnc(N)c(-c3ccccc3)c21 | ~1000 µM | – | 2.3% | 25.5% | 40.2% | 28.2 µM | – | –
CC(C)c1ccc(-c2c(N)nnc3c4cc(Br)ccc4n(C)c23)cc1 | – | 17.1 µg/mL (≈ 43.3 µM) | 0% | 0% | 60.7% | – | – | –
Nc1[nH]nc2c3ccccc3nc-2c1-c1cccc(Br)c1 | – | – | 0% | 0% | 32% | – | – | –
CC(C)c1ccc(-c2c3nc4ccc(Br)cc4c-3n[nH]c2N)cc1 | 79 µM | 1.77 µg/mL (≈ 4.64 µM) | 7.1% | 56.3% | 88.5% | 63 µM | – | –
CC(C)c1ccc(-c2c(O)nnc3c4ccccc4n(C)c23)cc1 | – | – | – | – | 0% | – | – | –
Cc1ccc2c(c1)c1nnc(N)c(-c3ccc(C(C)C)cc3)c1n2C | – | – | 0% | 0% | 40.5% | – | – | –
CCCn1c2ccccc2c2nnc(N)c(-c3ccc(C(C)C)cc3)c21 | – | – | 0% | 0% | 20% | – | – | –
Cn1c2ccccc2c2nnc(N)c(-c3ccccc3F)c21 | 41.6 µM | – | 0% | 0% | 45.3% | – | No inhibition | –
CCn1c2ccccc2c2nnc(N)c(-c3ccc(C(C)C)cc3)c21 | 15.8 µM | 10.5 µg/mL (≈ 31.7 µM) | 0% | 10.5% | 94.3% | 100 µM | – | –
Cc1ccc(-c2c(N)nnc3c4ccccc4n(C)c23)cc1 | – | – | 0% | 0% | 62.3% | – | – | –
Cn1c2ccccc2c2nnc(N)c(-c3cccc(Br)c3)c21 | 100 µM | – | 0% | 0% | 60.1% | 63.1 µM | – | –
CC(C)c1ccc(-c2c(N3C(=O)c4ccccc4C3=O)nnc3c4ccccc4n(C)c23)cc1 | – | – | – | – | 0% | – | – | –
Cc1ccc(-c2c3nc4ccccc4c-3n[nH]c2N)cc1 | 158 µM | 16.5 µg/mL (≈ 60.1 µM) | 0% | 0% | 40.5% | 31.6 µM | – | –
Cn1c2ccccc2c2nnc(O)c(-c3ccccc3)c21 | – | – | – | – | 0% | – | – | –
CCn1c2ccccc2c2nnc(N)c(-c3ccccc3)c21 | 72 µM | – | 0% | 0% | 40.3% | – | No inhibition | –

SMILES | IC50 [1] | MIC50 [2] | inhibition at 0.2 µg/mL [3] | inhibition at 2 µg/mL [4] | inhibition at 20 µg/mL [5] | IC50 [6] | IC50 [7] | IC50 [8]
Oc1[nH]nc2c3ccccc3nc-2c1-c1ccccc1 | – | – | – | – | 0% | – | – | –
CCn1c2ccccc2c2nnc(N)c(-c3ccc(C)cc3)c21 | 11 µM | – | 0% | 0% | 30.1% | – | No inhibition | –
Nc1nnc2c3ccccc3n(Cc3ccccc3)c2c1-c1ccccc1 | – | – | 0% | 0% | 20.7% | – | – | –
Nc1[nH]nc2c3ccccc3nc-2c1-c1ccccc1Cl | – | – | 0% | 0% | 35% | 316 µM | – | No inhibition
Nc1[nH]nc2c3ccccc3nc-2c1-c1ccccc1F | – | – | 0% | 0% | 40.3% | 631 µM | – | No inhibition
COc1ccc(-c2c3nc4ccccc4c-3n[nH]c2N)cc1 | – | 14.9 µg/mL (≈ 51.2 µM) | 0% | 0% | 30.2% | – | – | –
Cn1c2ccccc2c2nnc(NC=O)c(-c3ccccc3)c21 | – | – | – | – | 0% | – | – | –
Nc1nnc2c3ccccc3n(Cc3ccccc3)c2c1-c1ccccc1Cl | 35.4 µM | – | 0% | 0% | 50.8% | 17.8 µM | – | –
Nc1[nH]nc2c3ccccc3nc-2c1-c1ccc(F)cc1 | – | – | 0% | 0% | 35.1% | – | No inhibition | No inhibition
CC(C)c1ccc(-c2c(N)nnc3c4ccccc4n(CCN(C)C)c23)cc1 | – | – | 0% | 0% | 20.4% | 1000 µM | – | No inhibition
Cn1c2ccc(Br)cc2c2nnc(N)c(-c3ccccc3)c21 | – | – | 0% | 0% | 54.2% | – | – | –
CN(C)c1ccc(-c2c3nc4ccccc4c-3n[nH]c2N)cc1 | ~1000 µM | – | 5.2% | 10% | 66% | 79.4 µM | – | –
CCn1c2ccccc2c2nnc(N)c(-c3ccccc3Cl)c21 | ~1000 µM | – | 0% | 0% | 15.9% | ~1000 µM | – | –
Cn1c2ccccc2c2nnc(N)c(-c3ccccc3Cl)c21 | ~1000 µM | – | 0% | 0% | 3.1% | ~1000 µM | – | –
Nc1[nH]nc2c3cc(Br)ccc3nc-2c1-c1ccccc1 | 25.1 µM | 4.17 µg/mL (≈ 12.3 µM) | 9.2% | 44.3% | 91.4% | 63.1 µM | – | –
Nc1nnc2c([nH]c3ccccc32)c1-c1ccccc1 | – | – | 2.3% | 25.5% | 28.5% | – | No inhibition | No inhibition
NNC(=O)c1ccncc1 [ISONIAZID] | – | 0.25 µg/mL (≈ 1.82 µM) | 49.7% | 59.1% | 68.7% | – | – | –
CO[C@H]1/C=C/O[C@@]2(C)Oc3c(C)c(O)c4c(O)c(c(/C=N/N5CCN(C)CC5)c(O)c4c3C2=O)NC(=O)/C(C)=C\C=C\[C@H](C)[C@H](O)[C@@H](C)[C@@H](O)[C@@H](C)[C@H](OC(C)=O)[C@@H]1C [RIFAMPIN] | – | 0.1 µg/mL (≈ 0.122 µM) | 54.8% | 91.7% | 94.3% | – | – | –
